Active and inactive are the calls of the source. No cut-off for these calls is given here.
What was measured:
U-937 = test: Antiproliferative activity against human U937 cells after 24 hrs by MTT assay; format: functional; conditions: U-937, 24 h
Procedure, shortened: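 U937 cells kept in RPMI 1640 with 10% FBS, 1% penicillin/streptomycin and 25 mM HEPES (37 °C, 5% CO₂). Seeded at 5×10³ cells/well and held 24 h before exposure to 12 concentrations in 3-fold serial dilution. MTT reduction read at 570 nm. IC50 obtained by curve fitting.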

[1] = Antiproliferative activity against human A375P cells after 24 hrs by MTT assay; format: functional
Procedure, shortened: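 A375P cells grown in DMEM with 10% FBS and 1% penicillin/streptomycin at 37 °C, 5% CO₂. Harvested with trypsin-EDTA, seeded at 5×10³ cells/well and incubated 24 h before dosing with a 12-point, 3-fold serial dilution. Viability by MTT reduction, absorbance at 590 nm. IC50 derived by curve fitting.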

[2] = target: T1, Macrophage colony-stimulating factor 1 receptor (Homo sapiens, UniProt P07333); test: Inhibition of human FMS using myelin basic protein as substrate after 40 mins in presence of [gamma-33P]-ATP by liquid scintillation counting method
Procedure, shortened: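 Radiometric filter-binding assay with human FMS (5–10 mU) in 25 mM Tris pH 7.5, 0.02 mM EGTA, 0.66 mg/mL myelin basic protein and 10 mM magnesium acetate, with [γ-33P]ATP (approx. 500 cpm/pmol). Started with Mg-ATP mix and run 40 min at room temperature. Stopped with 3% phosphoric acid, spotted on P30 filtermat, washed in 75 mM phosphoric acid then methanol, scintillation counted.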

[3] = target: Receptor-type tyrosine-protein kinase FLT3 (Homo sapiens) (UniProt P36888); test: Inhibition of human FLT3 using EAIYAAPFAKKK peptide as substrate at 10 uM after 40 mins in presence of [gamma-33P]-ATP by liquid scintillation counting method
[4] = target: Vascular endothelial growth factor receptor 3 (Homo sapiens) (UniProt P35916); test: Inhibition of human FLT4 using poly[Glu:Tyr] (4:1) as substrate at 10 uM after 40 mins in presence of [gamma-33P]-ATP by liquid scintillation counting method
[5] = target: T2, Platelet-derived growth factor receptor beta (Homo sapiens, UniProt P09619); test: Inhibition of human PDGFRb using poly[Glu:Tyr] (4:1) as substrate at 10 uM after 40 mins in presence of [gamma-33P]-ATP by liquid scintillation counting method
[6] = target: T3, Proto-oncogene tyrosine-protein kinase receptor Ret (Homo sapiens, UniProt P07949); test: Inhibition of human RET using KKKVSRSGLYRSPSMPENLNRPR as substrate at 10 uM after 40 mins in presence of [gamma-33P]-ATP by liquid scintillation counting method
[7] = target: T4, Receptor-type tyrosine-protein kinase FLT3 (Homo sapiens, UniProt P36888); test: Inhibition of FLT3 (unknown origin) after 40 mins in presence of [gamma-33P]-ATP by liquid scintillation counting method
T4 sequence (P36888 whole entry): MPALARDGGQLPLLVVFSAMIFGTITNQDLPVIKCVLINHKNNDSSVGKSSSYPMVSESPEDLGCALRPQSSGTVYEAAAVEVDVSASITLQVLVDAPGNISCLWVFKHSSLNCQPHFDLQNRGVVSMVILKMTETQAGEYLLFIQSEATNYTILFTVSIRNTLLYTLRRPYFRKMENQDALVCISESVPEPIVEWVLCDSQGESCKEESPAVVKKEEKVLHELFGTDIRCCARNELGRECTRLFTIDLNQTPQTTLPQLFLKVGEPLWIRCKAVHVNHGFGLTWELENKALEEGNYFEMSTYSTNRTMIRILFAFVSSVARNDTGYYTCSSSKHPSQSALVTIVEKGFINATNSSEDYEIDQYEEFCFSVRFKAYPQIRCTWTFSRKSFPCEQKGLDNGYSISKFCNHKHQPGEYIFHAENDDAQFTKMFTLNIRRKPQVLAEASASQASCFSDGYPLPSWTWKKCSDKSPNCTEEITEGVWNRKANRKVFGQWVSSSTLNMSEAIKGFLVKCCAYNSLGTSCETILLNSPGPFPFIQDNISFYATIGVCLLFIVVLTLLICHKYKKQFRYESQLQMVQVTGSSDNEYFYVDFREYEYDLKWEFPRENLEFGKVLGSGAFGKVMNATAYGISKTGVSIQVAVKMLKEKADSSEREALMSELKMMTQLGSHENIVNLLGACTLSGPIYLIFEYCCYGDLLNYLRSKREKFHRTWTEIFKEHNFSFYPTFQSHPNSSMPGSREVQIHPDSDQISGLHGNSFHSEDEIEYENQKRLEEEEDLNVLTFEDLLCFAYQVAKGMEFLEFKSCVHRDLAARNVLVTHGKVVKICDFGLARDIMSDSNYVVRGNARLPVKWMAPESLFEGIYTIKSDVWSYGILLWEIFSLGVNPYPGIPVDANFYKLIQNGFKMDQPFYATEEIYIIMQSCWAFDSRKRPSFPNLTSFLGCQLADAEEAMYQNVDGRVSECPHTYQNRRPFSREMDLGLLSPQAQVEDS

[8] = target: T2, Platelet-derived growth factor receptor beta; test: Inhibition of PDGFRb (unknown origin) after 40 mins in presence of [gamma-33P]-ATP by liquid scintillation counting method
[9] = target: T3, Proto-oncogene tyrosine-protein kinase receptor Ret; test: Inhibition of RET (unknown origin) after 40 mins in presence of [gamma-33P]-ATP by liquid scintillation counting method
[10] = target: T1, Macrophage colony-stimulating factor 1 receptor; test: Inhibition of human FMS using myelin basic protein as substrate at 10 uM after 40 mins in presence of [gamma-33P]-ATP by liquid scintillation counting method

T2 sequence (P09619 whole entry): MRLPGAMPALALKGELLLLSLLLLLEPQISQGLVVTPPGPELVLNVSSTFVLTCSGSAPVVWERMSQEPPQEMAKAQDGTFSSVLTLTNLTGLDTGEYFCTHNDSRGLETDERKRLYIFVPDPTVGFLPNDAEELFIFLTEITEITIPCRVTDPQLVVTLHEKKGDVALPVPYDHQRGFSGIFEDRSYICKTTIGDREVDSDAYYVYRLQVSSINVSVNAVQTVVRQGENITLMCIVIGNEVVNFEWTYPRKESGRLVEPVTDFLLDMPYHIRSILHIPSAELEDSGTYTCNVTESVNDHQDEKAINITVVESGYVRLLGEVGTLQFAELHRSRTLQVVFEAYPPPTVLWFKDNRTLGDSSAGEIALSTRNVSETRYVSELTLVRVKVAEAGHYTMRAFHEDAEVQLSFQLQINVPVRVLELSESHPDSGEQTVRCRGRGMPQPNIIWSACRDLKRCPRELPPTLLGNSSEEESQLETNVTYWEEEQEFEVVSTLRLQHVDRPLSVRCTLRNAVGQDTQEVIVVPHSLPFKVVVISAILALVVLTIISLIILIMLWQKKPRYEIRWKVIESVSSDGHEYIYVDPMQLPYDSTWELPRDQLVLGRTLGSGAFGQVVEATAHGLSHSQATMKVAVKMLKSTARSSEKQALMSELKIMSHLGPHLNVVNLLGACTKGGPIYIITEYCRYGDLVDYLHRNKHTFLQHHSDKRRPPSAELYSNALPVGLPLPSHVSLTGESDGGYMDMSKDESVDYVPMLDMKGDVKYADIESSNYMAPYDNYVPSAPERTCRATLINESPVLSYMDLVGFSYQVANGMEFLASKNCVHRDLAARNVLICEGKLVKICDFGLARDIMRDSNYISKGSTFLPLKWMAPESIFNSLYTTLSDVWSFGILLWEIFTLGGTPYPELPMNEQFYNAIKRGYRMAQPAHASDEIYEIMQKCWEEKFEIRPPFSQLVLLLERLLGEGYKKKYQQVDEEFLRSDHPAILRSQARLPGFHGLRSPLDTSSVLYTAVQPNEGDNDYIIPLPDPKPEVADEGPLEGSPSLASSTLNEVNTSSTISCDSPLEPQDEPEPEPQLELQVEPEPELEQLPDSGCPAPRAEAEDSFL
T1 sequence (P07333 whole entry): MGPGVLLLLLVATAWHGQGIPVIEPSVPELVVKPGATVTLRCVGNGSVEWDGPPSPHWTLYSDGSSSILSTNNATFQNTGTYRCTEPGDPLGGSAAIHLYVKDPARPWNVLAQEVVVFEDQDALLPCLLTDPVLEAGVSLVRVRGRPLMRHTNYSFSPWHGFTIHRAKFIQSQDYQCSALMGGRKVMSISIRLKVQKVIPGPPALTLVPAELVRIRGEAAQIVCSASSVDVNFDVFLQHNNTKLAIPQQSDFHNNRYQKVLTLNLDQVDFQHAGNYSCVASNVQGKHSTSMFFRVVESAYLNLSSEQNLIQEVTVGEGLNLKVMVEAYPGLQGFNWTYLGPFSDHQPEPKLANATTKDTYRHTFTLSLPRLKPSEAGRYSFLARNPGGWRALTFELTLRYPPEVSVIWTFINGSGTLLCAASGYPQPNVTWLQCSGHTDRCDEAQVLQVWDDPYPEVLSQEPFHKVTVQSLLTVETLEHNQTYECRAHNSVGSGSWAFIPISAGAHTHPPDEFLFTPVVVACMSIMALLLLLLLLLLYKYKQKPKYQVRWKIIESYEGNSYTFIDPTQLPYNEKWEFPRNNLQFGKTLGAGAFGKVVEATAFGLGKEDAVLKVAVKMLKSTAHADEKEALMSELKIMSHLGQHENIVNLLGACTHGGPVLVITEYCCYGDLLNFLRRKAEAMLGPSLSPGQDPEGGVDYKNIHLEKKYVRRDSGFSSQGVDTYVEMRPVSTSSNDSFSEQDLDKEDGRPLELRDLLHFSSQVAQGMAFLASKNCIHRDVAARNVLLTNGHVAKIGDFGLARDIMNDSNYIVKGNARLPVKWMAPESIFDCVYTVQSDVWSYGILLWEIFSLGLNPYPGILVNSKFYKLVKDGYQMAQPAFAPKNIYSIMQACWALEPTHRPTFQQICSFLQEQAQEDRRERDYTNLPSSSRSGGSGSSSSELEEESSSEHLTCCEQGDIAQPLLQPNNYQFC
T3 sequence (P07949 whole entry): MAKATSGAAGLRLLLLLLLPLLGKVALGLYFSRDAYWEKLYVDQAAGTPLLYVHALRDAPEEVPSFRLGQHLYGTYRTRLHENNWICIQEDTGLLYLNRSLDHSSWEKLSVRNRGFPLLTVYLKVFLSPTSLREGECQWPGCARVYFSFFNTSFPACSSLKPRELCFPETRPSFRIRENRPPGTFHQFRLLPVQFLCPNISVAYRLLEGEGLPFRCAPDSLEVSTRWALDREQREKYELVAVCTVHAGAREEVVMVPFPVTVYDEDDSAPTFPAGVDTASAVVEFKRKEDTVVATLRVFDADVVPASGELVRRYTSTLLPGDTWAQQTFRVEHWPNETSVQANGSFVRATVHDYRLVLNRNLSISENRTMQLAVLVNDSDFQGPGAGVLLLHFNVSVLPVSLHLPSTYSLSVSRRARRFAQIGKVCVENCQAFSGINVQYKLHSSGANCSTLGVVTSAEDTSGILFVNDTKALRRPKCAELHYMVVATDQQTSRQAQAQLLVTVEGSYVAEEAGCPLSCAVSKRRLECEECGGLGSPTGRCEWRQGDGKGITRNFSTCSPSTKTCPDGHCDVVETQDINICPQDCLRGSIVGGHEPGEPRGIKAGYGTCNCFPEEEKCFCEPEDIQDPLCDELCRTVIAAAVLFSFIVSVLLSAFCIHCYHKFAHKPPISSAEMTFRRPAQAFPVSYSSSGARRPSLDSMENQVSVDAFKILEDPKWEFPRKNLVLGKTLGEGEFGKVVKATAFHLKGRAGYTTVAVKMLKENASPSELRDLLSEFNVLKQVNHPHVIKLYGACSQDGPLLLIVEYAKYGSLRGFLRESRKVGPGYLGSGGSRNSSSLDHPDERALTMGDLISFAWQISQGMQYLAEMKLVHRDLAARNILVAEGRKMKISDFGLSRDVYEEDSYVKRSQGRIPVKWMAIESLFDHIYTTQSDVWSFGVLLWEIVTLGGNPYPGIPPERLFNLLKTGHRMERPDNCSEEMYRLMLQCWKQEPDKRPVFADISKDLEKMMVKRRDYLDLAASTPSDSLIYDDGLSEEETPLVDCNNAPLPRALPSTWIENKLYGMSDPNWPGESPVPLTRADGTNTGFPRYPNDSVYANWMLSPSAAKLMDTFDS
Vascular endothelial growth factor receptor 3 (Homo sapiens), sequence (P35916 whole entry): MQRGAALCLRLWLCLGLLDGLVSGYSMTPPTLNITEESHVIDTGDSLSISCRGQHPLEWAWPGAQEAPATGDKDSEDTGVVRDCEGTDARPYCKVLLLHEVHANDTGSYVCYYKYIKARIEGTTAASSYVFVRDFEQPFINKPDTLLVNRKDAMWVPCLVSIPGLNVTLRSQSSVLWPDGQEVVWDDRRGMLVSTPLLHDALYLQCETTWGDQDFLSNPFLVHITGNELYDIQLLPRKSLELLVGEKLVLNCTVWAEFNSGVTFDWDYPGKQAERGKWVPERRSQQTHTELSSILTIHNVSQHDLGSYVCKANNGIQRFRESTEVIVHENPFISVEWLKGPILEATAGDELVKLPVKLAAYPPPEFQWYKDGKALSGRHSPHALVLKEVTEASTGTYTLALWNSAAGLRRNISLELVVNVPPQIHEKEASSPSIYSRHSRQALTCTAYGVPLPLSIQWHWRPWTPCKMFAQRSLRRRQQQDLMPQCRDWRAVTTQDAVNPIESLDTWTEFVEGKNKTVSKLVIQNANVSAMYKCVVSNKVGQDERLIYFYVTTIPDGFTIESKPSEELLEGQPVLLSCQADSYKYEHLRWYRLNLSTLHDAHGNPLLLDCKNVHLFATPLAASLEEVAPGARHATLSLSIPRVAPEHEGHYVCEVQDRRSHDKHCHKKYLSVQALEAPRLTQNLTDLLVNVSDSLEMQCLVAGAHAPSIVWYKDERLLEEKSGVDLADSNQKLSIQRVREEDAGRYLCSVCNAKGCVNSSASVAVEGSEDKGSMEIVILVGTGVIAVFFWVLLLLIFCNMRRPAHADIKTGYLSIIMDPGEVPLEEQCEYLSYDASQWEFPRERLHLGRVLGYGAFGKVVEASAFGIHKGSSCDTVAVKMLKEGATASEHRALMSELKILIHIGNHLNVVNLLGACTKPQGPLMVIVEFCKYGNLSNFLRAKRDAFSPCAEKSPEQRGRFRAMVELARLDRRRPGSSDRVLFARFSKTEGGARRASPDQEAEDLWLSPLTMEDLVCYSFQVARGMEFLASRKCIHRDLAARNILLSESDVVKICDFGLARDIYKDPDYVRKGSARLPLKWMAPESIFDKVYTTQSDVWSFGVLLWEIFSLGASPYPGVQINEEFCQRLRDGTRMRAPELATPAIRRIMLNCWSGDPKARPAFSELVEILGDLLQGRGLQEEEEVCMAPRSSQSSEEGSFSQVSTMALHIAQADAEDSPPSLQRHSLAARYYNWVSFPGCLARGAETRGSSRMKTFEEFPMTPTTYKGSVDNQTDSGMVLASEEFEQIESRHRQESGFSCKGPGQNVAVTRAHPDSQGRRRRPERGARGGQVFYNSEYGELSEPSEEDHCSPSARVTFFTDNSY

Question: What does the source list for `CCN1CCN(Cc2ccc(NC(=O)Nc3cccc(C4=Nc5cscc5NC(=O)C4)c3)cc2C(F)(F)F)CC1`?
Answer: GI50 (U-937): 2.75 µM; GI50 [1]: 1.82 µM

Question: What does the source list for `O=C1CC(c2cccc(NC(=O)Nc3ccc(Cl)cc3)c2)=Nc2cscc2N1`?
Answer: GI50 (U-937): 4.55 µM; GI50 [1]: 5.04 µM

Question: For `CCN1CCN(Cc2ccc(NC(=O)Nc3ccc(C4=Nc5cscc5NC(=O)C4)cc3)cc2C(F)(F)F)CC1`, which IC50 [2] is on record?
Answer: 0.00373 µM

Question: What about the GI50 [1] of the same compound?
Answer: 0.32 µM

Question: And the inhibition [3]?
Answer: Active

Question: What about the inhibition [4] of the same compound?
Answer: Active

Question: What about the inhibition [5] of the same compound?
Answer: Active

Question: What about the inhibition [6] of the same compound?
Answer: Active

Question: And the IC50 [7]?
Answer: 0.0279 µM

Question: What about the IC50 [8] of the same compound?
Answer: 0.0634 µM

Question: What about the IC50 [9] of the same compound?
Answer: 0.0716 µM

Question: What about the inhibition [10] of the same compound?
Answer: Active

Question: For `O=C1CC(c2cccc(NC(=O)c3cnc4ccccc4c3)c2)=Nc2cscc2N1`, which GI50 [1] is on record?
Answer: 6.87 µM

Question: Which GI50 (U-937) does the source give for `O=C1CC(c2ccc(NC(=O)c3ccccc3-c3ccccc3)cc2)=Nc2cscc2N1` here?
Answer: 3.77 µM

Question: And the GI50 [1]?
Answer: > 30 µM

Question: With `O=C1CC(c2cccc(NC(=O)c3cnn(-c4ccccc4)c3C(F)(F)F)c2)=Nc2cscc2N1` as the compound, how does the GI50 (U-937) read?
Answer: 9.64 µM

Question: For `O=C1CC(c2ccc(NC(=O)Nc3ccc(Cl)c(C(F)(F)F)c3)cc2)=Nc2cscc2N1`, which GI50 (U-937) is on record?
Answer: 4.08 µM

Question: And the GI50 [1]?
Answer: 1.7 µM

Question: For `O=C1CC(c2ccc(NC(=O)c3cc(N4CCOCC4)cc(C(F)(F)F)c3)cc2)=Nc2cscc2N1`, which GI50 [1] is on record?
Answer: 3.45 µM

Question: With `O=C1CC(c2cccc(NC(=O)Nc3ccc(Cl)c(Cl)c3)c2)=Nc2cscc2N1` as the compound, how does the GI50 (U-937) read?
Answer: 3.2 µM

Question: And the GI50 [1]?
Answer: 11 µM

Question: What does the source list for `CN1CCN(c2cc(C(=O)Nc3ccc(C4=Nc5cscc5NC(=O)C4)cc3)cc(C(F)(F)F)c2)CC1`?
Answer: GI50 (U-937): > 30 µM; GI50 [1]: > 30 µM

Question: With `O=C1CC(c2cccc(NC(=O)c3cc(N4CCOCC4)cc(C(F)(F)F)c3)c2)=Nc2cscc2N1` as the compound, how does the GI50 [1] read?
Answer: 1.98 µM

Question: What does the source list for `O=C(Cc1c[nH]c2ccccc12)Nc1cccc(C2=Nc3cscc3NC(=O)C2)c1`?
Answer: GI50 (U-937): > 30 µM; GI50 [1]: > 30 µM

Question: Which GI50 [1] does the source give for `O=C(Cc1ccc(-c2ccccc2)cc1)Nc1ccc(C2=Nc3cscc3NC(=O)C2)cc1` here?
Answer: 8.7 µM

Question: Which GI50 (U-937) does the source give for `CNC(=O)c1cc(Oc2ccc(NC(=O)Nc3ccc(Cl)c(C(F)(F)F)c3)cc2)ccn1` [SORAFENIB] here?
Answer: 2.34 µM

Question: And the GI50 [1]?
Answer: 3.4 µM

Question: For `O=C(Cc1c[nH]c2ccccc12)Nc1ccc(C2=Nc3cscc3NC(=O)C2)cc1`, which GI50 (U-937) is on record?
Answer: > 30 µM

Question: What about the GI50 [1] of the same compound?
Answer: > 30 µM

Question: For `O=C1CC(c2cccc(NC(=O)c3ccccc3-c3ccccc3)c2)=Nc2cscc2N1`, which GI50 (U-937) is on record?
Answer: 1.03 µM

Question: What about the GI50 [1] of the same compound?
Answer: 3.25 µM

Question: For `CC(=O)N1CCC(C(=O)Nc2ccc(C3=Nc4cscc4NC(=O)C3)cc2)CC1`, which GI50 [1] is on record?
Answer: > 30 µM

Question: Which GI50 (U-937) does the source give for `O=C1CC(c2ccc(NC(=O)Nc3ccc(Cl)cc3)cc2)=Nc2cscc2N1` here?
Answer: 0.964 µM

Question: What about the GI50 [1] of the same compound?
Answer: 3.12 µM

Question: For `CN1CCN(c2cc(C(=O)Nc3cccc(C4=Nc5cscc5NC(=O)C4)c3)cc(C(F)(F)F)c2)CC1`, which GI50 [1] is on record?
Answer: 3.04 µM

Question: With `O=C1CC(c2cccc(NC(=O)Nc3ccc(Cl)c(C(F)(F)F)c3)c2)=Nc2cscc2N1` as the compound, how does the GI50 (U-937) read?
Answer: 14.3 µM

Question: What about the GI50 [1] of the same compound?
Answer: 8.25 µM

Question: Which GI50 [1] does the source give for `O=C1CC(c2ccc(NC(=O)Nc3ccc(Cl)c(Cl)c3)cc2)=Nc2cscc2N1` here?
Answer: 2.06 µM

Question: Which GI50 [1] does the source give for `O=C1CC(c2cccc(NC(=O)c3ccc(Cl)c(C(F)(F)F)c3)c2)=Nc2cscc2N1` here?
Answer: 4.99 µM

Question: Which GI50 [1] does the source give for `Cc1c(C)c2c(c(C)c1O)CC[C@](C)(C(=O)Nc1cccc(C3=Nc4cscc4NC(=O)C3)c1)O2` here?
Answer: > 30 µM

Question: Which GI50 [1] does the source give for `O=C1CC(c2ccc(NC(=O)c3cnn(-c4ccccc4)c3C(F)(F)F)cc2)=Nc2cscc2N1` here?
Answer: 6.85 µM

Question: Which GI50 [1] does the source give for `O=C1CC(c2ccc(NC(=O)c3ccc(Cl)c(C(F)(F)F)c3)cc2)=Nc2cscc2N1` here?
Answer: 7.85 µM

— ChEMBL document CHEMBL4219080, “Discovery of novel 4-aryl-thieno[1,4]diazepin-2-one derivatives targeting multiple protein kinases as anticancer agents” (Bioorg Med Chem, 2018)
